The test system of this assay is Staphylococcus aureus. In words: Inhibition of histidine kinase in methicillin-resistant Staphylococcus aureus isolate C1BP13 assessed as adjuvant activity for restoration of cloxacillin induced bactericidal activity by measuring cloxacillin MBC at 50 ug/ml by broth microdilution method (reference value: >8 ug/ml). The essentials:
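Clinical resistant isolates and quality control strains (S. aureus ATCC 29213, E. coli ATCC 25922) are tested by EUCAST broth microdilution with a 10⁶ bacteria/mL inoculum, in triplicate, with or without a fixed adjuvant concentration. For MBC, the MIC dilution and at least two more concentrated dilutions are plated and CFU/mL counted.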

Structures are written as SMILES.

Our source for the MBC values is ChEMBL document CHEMBL3860044, “The Rational Design, Synthesis, and Antimicrobial Properties of Thiophene Derivatives That Inhibit Bacterial Histidine Kinases” (J Med Chem, 2016).

Consider `O=[N+]([O-])c1ccc(-c2ccccc2O)s1`, for which the MBC is > 8 µg/mL.
